Measurements taken from ChEMBL document CHEMBL1157379, “Transcriptional response of Candida parapsilosis following exposure to farnesol” (2007).
Calls of active or inactive are those of the source. The calls are words filed in the database; no cut-off is given here.

Legend:
Candida parapsilosis [1] = experiment: Decrease in AMO2 gene expression in Candida parapsilosis CLIB214 at 50 uM after 2 hrs by microarray based transcriptional profiling relative to control; format: functional
Method in brief: (§1)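 Cells in YPD at 30°C treated with 50 μM farnesol at 4 h, with a methanol control. RNA harvested 2 h later and kept only if 28S/18S ratio was 1.6–2.2 with no degradation. 25 μg total RNA oligo-dT primed and labeled with Cy3/Cy5-dCTP. Labeled cDNA hybridized about 16 h at 42°C to duplicate-spotted 68-mer oligo arrays. Six individual comparisons analyzed statistically.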

Candida parapsilosis [2] = experiment: Antifungal activity against Candida parapsilosis CLIB214 assessed as growth inhibition in presence of 10% fetal calf serum at 37 degC; format: functional, organism-based
Method in brief: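 YPD cultures started at A600 0.2, supplemented with 10% (vol/vol) fetal calf serum, and grown at 30°C or 37°C. Farnesol added with the serum. Growth monitored by A600 or cell counting.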

Candida parapsilosis [3] = experiment: Antifungal activity against Candida parapsilosis CLIB214 assessed as growth inhibition at 50 uM after 4 hrs; format: functional; details: CLIB214, 4 h
Method in brief: (§2)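 C. parapsilosis CLIB214 grown overnight in YPD at 30°C, diluted to A600 0.2 in fresh YPD, grown 4 h (A600 0.8), then farnesol added at final 10, 20, 50 or 100 μM from a 40 mM methanol stock. Methanol-only controls. Growth followed by A600 or by cell counting with a particle counter.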

Candida parapsilosis [4] = experiment: Effect on GDH2 gene expression in Candida parapsilosis CLIB214 by microarray based transcriptional profiling; format: functional, organism-based
Method in brief: (§3)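 Strain CLIB214 grown overnight in YPD at 30°C, diluted to A600 0.2 in fresh YPD at 30°C. After 4 h (A600 0.8), farnesol (40 mM methanol stock) added to 50 μM final, or an equal methanol volume as control; cells harvested 2 h later. RNA was accepted only with a 28S/18S ratio of 1.6–2.2. Cy3/Cy5-dCTP-labelled cDNA was made from 25 μg total RNA. Hybridisation was to duplicate-spotted 68-mer oligo arrays (3,849 genes) at 42°C for about 16 h. Six individual comparisons.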

Candida parapsilosis [5] = experiment: Increase in ARP3 gene expression in Candida parapsilosis CLIB214 at 50 uM after 2 hrs by microarray based transcriptional profiling relative to control; format: functional; method in brief: as §3
Candida parapsilosis [6] = experiment: Increase in CGD gene ortholog accession number orf19.5847 expression in Candida parapsilosis CLIB214 at 50 uM after 2 hrs by microarray based transcriptional profiling relative to control; format: functional; method in brief: as §3
Candida parapsilosis [7] = experiment: Antifungal activity against Candida parapsilosis CLIB214 assessed as growth inhibition at 50 uM added 4 hrs after […] growth within 2 hrs by cell counting method; format: functional, organism-based; method in brief: as §2
Candida parapsilosis [8] = experiment: Antifungal activity against Candida parapsilosis CLIB214 assessed as growth inhibition at 50 uM added after 4 hrs of bacterial growth measured after 4 hrs; format: functional; details: Lodderomyces parapsilosis, CLIB214, 4 h
Method in brief: (§4)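 Overnight YPD culture at 30°C diluted to A600 0.2 in YPD. Farnesol added to 50 μM final at 2, 4, 6 or 8 h of growth (A600 about 0.8 at 4 h, 2.3 at 6 h, 6 at 8 h). Growth compared with methanol controls by A600 or cell counts.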

Candida parapsilosis [9] = experiment: Increase in GIR2 gene expression in Candida parapsilosis CLIB214 at 50 uM after 2 hrs by microarray based transcriptional profiling relative to control; format: functional
Method in brief: (§5)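 Strain grown overnight in YPD at 30°C, diluted to A600 0.2 in YPD at 30°C; farnesol (40 mM methanol stock) added at 4 h (A600 0.8), final 50 μM; methanol-only control. Cells collected 2 h later for RNA. Labelled cDNA from 25 μg total RNA (Cy3/Cy5-dCTP) hybridized to 68-mer oligo arrays at 42°C ~16 h; six individual comparisons analysed statistically.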

Candida parapsilosis [10] = experiment: Decrease in CGD gene ortholog accession number orf19.4372 expression in Candida parapsilosis CLIB214 at 50 uM after 2 hrs by microarray based transcriptional profiling relative to control; format: functional; method in brief: as §1
Candida parapsilosis [11] = experiment: Increase in ATP2 gene expression in Candida parapsilosis CLIB214 at 50 uM after 2 hrs by microarray based transcriptional profiling relative to control; format: functional; method in brief: as §3
Candida parapsilosis [12] = experiment: Increase in DOT5 gene expression in Candida parapsilosis CLIB214 at 50 uM after 2 hrs by microarray based transcriptional profiling relative to control; format: functional; method in brief: as §5
Candida parapsilosis [13] = experiment: Antifungal activity against Candida parapsilosis CLIB214 assessed as growth inhibition at 50 uM added after 8 hrs of bacterial growth measured after 4 hrs; format: functional; details: Lodderomyces parapsilosis; method in brief: as §4
Candida parapsilosis [14] = experiment: Decrease in CGD gene ortholog accession number orf19.2697 expression in Candida parapsilosis CLIB214 at 50 uM after 2 hrs by microarray based transcriptional profiling relative to control; format: functional; method in brief: as §1
Candida parapsilosis [15] = experiment: Effect on GAD1 gene expression in Candida parapsilosis CLIB214 by microarray based transcriptional profiling; format: functional, organism-based; method in brief: as §3
Candida parapsilosis [16] = experiment: Increase in CGD gene ortholog accession number orf19.966 expression in Candida parapsilosis CLIB214 at 50 uM after 2 hrs by microarray based transcriptional profiling relative to control; format: functional; method in brief: as §5
Candida parapsilosis [17] = experiment: Decrease in STE23 gene expression in Candida parapsilosis CLIB214 at 50 uM after 2 hrs by microarray based transcriptional profiling relative to control; format: functional; method in brief: as §3
Candida parapsilosis [18] = experiment: Increase in NIT2 gene expression in Candida parapsilosis CLIB214 at 50 uM after 2 hrs by microarray based transcriptional profiling relative to control; format: functional; method in brief: as §5
Candida parapsilosis [19] = experiment: Increase in GRP2 gene expression in Candida parapsilosis CLIB214 by RT-PCR; format: functional, organism-based
Method in brief: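 Cultures in YPD at 30°C, diluted to A600 0.2; 50 μM farnesol (final) or methanol added at 4 h, RNA harvested 2 h later. RT-PCR: 95°C hot start 1 min 30 s, then 26 cycles (95°C 40 s, 55°C 2 min, 72°C 3 min), final 72°C 5 min; each gene signal normalized to ACT1.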

Candida parapsilosis [20] = experiment: Decrease in CGD gene ortholog accession number orf19.5156 expression in Candida parapsilosis CLIB214 at 50 uM after 2 hrs by microarray based transcriptional profiling relative to control; format: functional; method in brief: as §1
Candida parapsilosis [21] = experiment: Increase in CGD gene ortholog accession number orf19.1457 expression in Candida parapsilosis CLIB214 at 50 uM after 2 hrs by microarray based transcriptional profiling relative to control; format: functional; method in brief: as §3
Candida parapsilosis [22] = experiment: Antifungal activity against Candida parapsilosis CLIB214 assessed as growth inhibition at 50 uM added after 4 hrs of bacterial growth measured after 2 hrs; format: functional; details: Lodderomyces parapsilosis; method in brief: as §4
Candida parapsilosis [23] = experiment: Decrease in CGD gene ortholog accession number orf19.6281 expression in Candida parapsilosis CLIB214 at 50 uM after 2 hrs by microarray based transcriptional profiling relative to control; format: functional; method in brief: as §1
Candida parapsilosis [24] = experiment: Increase in CGD gene ortholog accession number orf19.2446 expression in Candida parapsilosis CLIB214 at 50 uM after 2 hrs by microarray based transcriptional profiling relative to control; format: functional; method in brief: as §3
Candida parapsilosis [25] = experiment: Decrease in CGD gene ortholog accession number orf19.2097 expression in Candida parapsilosis CLIB214 at 50 uM after 2 hrs by microarray based transcriptional profiling relative to control; format: functional; method in brief: as §1

With `CC(C)=CCC/C(C)=C/CC/C(C)=C/CO` [FARNESOL] the “fold change (FC)” value (Candida parapsilosis [1]) was 1.56, the Activity (Candida parapsilosis [2]) was “inactive” and the inhibition at 50 µM (Candida parapsilosis [3]) was 25.5%. For the same compound, the Activity (Candida parapsilosis [4]) was “inactive”, the “fold change (FC)” value (Candida parapsilosis [5]) was 1.67 and the “fold change (FC)” value (Candida parapsilosis [6]) was 1.89. For the same compound, the Activity (Candida parapsilosis [7]) was “Active”, the inhibition at 50 µM (Candida parapsilosis [8]) was 83% and the “fold change (FC)” value (Candida parapsilosis [9]) was 1.74. The “fold change (FC)” value (Candida parapsilosis [10]) was 1.67, the “fold change (FC)” value (Candida parapsilosis [11]) was 2.16 and the “fold change (FC)” value (Candida parapsilosis [12]) was 1.5. For the same compound, the inhibition at 50 µM (Candida parapsilosis [13]) was 16%, the “fold change (FC)” value (Candida parapsilosis [14]) was 1.81 and the Activity (Candida parapsilosis [15]) was “inactive”. The “fold change (FC)” value (Candida parapsilosis [16]) was 1.6, the “fold change (FC)” value (Candida parapsilosis [17]) was 2.13 and the “fold change (FC)” value (Candida parapsilosis [18]) was 1.86. For the same compound, the Activity (Candida parapsilosis [19]) was “Active”, the “fold change (FC)” value (Candida parapsilosis [20]) was 2.02 and the “fold change (FC)” value (Candida parapsilosis [21]) was 1.55. For the same compound, the inhibition at 50 µM (Candida parapsilosis [22]) was 88.5%, the “fold change (FC)” value (Candida parapsilosis [23]) was 1.72 and the “fold change (FC)” value (Candida parapsilosis [24]) was 1.59. The “fold change (FC)” value (Candida parapsilosis [25]) was 1.53.
